Columns and labels:
[1] = test system: Neuro-2a and HeLa cell lines; assay: Endocytic uptake of AF488-labelled probes by flow cytometry; type: cell-based; conditions: AF488-H1 added after reagent treatment, biological duplicates
Galectin-3 (Gal3) = assay: Gal3 recruitment to damaged endosomes; type: cell-based
TFEB = TFEB nuclear accumulation; type: cell-based; conditions: for nuclear translocation of TFEB: percentage of cells displaying TFEB nuclear accumulation, biological duplicates
In short: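 HeLa and Neuro-2a cells were treated with the CPP combined with an endosome-priming small molecule, or with LLOME. TFEB localization was then followed over time until the protein returned to a cytoplasmic distribution.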

Chmp1b = Chmp1b recruitment to damaged endosomes; type: cell-based
Neuro-2a and HeLa = assay: Recovery of LysoTracker Green staining; type: cell-based; conditions: cell line not specified; biological triplicates
In short: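 HeLa and Neuro-2a cells were exposed to the delivery agent, or LLOME as the reference, then washed. LysoTracker was added at increasing intervals after washing, and lysosomal staining was followed over time to find when it returned to the untreated level.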

[2] = cells incubated with reagent, washed and imaged, biological duplicates

SMILES | uptake of H1 [1] | toxicity to cells of cell penetration (cells) | Gal3 recruitment (Galectin-3 (Gal3); Neuro-2a) | Gal3 distribution / puncta (Galectin-3 (Gal3); [2]) | additional time to return to a cytoplasmic TFEB distribution (TFEB; after the initial 3h, biological triplicates) [h] | time TFEB nuclear accumulation is steady or rising after treatment (TFEB; biological triplicates) [h] | nuclear translocation of TFEB (TFEB) | Chmp1b recruitment (Chmp1b; Neuro-2a) | number of Chmp1b puncta (Chmp1b; [2]) | recovery time of LysoTracker staining (Neuro-2a and HeLa) [h]
COC(=O)[C@H](CC(C)C)NC(=O)[C@@H](N)CC(C)C [LLOME, L-leucyl-L-leucine methyl ester] | stimulated | delayed loss of viability | did not trigger | trigger the recruitment of Chmp1b and Gal3 | 9 | 3 | triggered the nuclear translocation of TFEB | did not trigger | trigger the recruitment of Chmp1b and Gal3 | 8
CO/C1=C\C(C)=C\[C@@H](C)[C@@H](O)[C@@H](C)C/C(C)=C/C=C/[C@H](OC)[C@@H]([C@@H](C)[C@@H](O)[C@H](C)[C@@]2(O)C[C@@H](O)[C@H](C)[C@@H](C(C)C)O2)OC1=O [bafilomycin] |  |  |  |  |  |  | positive control |  |  | 

Source: publication PMC7502533 (ACS chemical biology, 2020)
